In ChEMBL document CHEMBL4825663 (J Med Chem, 2021):
Activity calls are given as the source filed them. No cut-off for these calls is given here.

Tests used:
[1] = Drug accumulation in Sprague-Dawley rat plasma at 20 mg/kg, po administered once per week for 4 weeks in presence of 10 mg/kg encequidar by LC-MS/MS analysis; type: ADME, organism-based; conditions: in vivo, 672 h
[2] = Cmax in Sprague-Dawley rat at 20 mg/kg, po measured upto 24 hrs in presence of 10 mg/kg encequidar by LC-MS/MS analysis; type: ADME, organism-based; parameters: route oral, dose 20 mg/kg, time <=24; conditions: in vivo
NCI-H460 = assay: Antitumor activity against human NCI-H460 cells xenografted in athymic nude mouse assessed as median tumor growth delay at 24 mg/kg, iv administered every other day for 4 doses and monitored for 48 days; type: functional; conditions: time 48 day
Procedure, shortened: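 Female athymic NCr-nu mice carried subcutaneous NCI-H460 xenografts. […] Tumor weights and body weights were followed for 48 days after implantation. Read-out was median tumor growth delay.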

[3] = Cmax in Sprague-Dawley rat at 20 mg/kg, po measured upto 24 hrs by LC-MS/MS analysis; type: ADME, organism-based; parameters: route oral, dose 20 mg/kg, time <=24; conditions: in vivo
[4] = Toxicity in athymic nude mouse xenografted with human MDA-MB-231 cells assessed as reduction in body weight at 30 mg/kg, po administered every other day for 4 doses in presence of 12 mg/kg encequidar and monitored for 70 to 82 days; type: organism-based; parameters: scale not given: the % may be the effect or the level left; conditions: in vivo, time 70-82 day
Procedure, shortened: (§1)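 Female athymic NCr-nu mice (n = 10/group) bearing subcutaneous MDA-MB-231 xenografts were treated from day 8. […] Individual body weights were monitored for 82 days after implantation.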

MDA-MB-231 [5] = assay: (§2) Antitumor activity against human MDA-MB-231 cells xenografted in athymic nude mouse assessed as reduction in median number of days for tumor to reach two tumor mass doubling at 30 mg/kg, po administered every other day for 4 doses in presence of 12 mg/kg encequidar and monitored for 70 to 82 days (reference value: 13.1 day); type: functional; conditions: time 70-82 day
[6] = Ratio of drug concentration in BALB/c mouse liver to plasma at 20 mg/kg, po measured upto 24 hrs in presence of 10 mg/kg encequidar by LC-MS/MS analysis; type: ADME, organism-based
[7] = Drug excretion in Sprague-Dawley rat bile at 20 mg/kg, po in presence of 10 mg/kg encequidar; type: ADME, organism-based; conditions: in vivo
[8] = Toxicity in athymic nude mouse xenografted with human MDA-MB-231 cells assessed as reduction in body weight at 20 mg/kg, po administered every other day for 4 doses in presence of 8 mg/kg encequidar and monitored for 70 to 82 days; type: organism-based; conditions: in vivo, time 70-82 day; procedure, shortened: as §1
MDA-MB-231 [9] = assay: as §2, with “40” for “30”, “16” for “12”; type: functional; conditions: time 70-82 day
SK-OV-3 = assay: Antitumor activity against human SK-OV-3 cells xenografted in athymic nude mouse assessed as tumor growth inhibition in presence of encequidar; type: functional
[10] = Ratio of drug concentration in BALB/c mouse stomach to plasma at 20 mg/kg, po measured upto 24 hrs in presence of 10 mg/kg encequidar by LC-MS/MS analysis; type: ADME, organism-based
[11] = target: T1, Solute carrier organic anion transporter family member 1B3 (Homo sapiens, UniProt Q9NPD5); assay: Inhibition of human OATP1B3 assessed as reduction in intracellular probe substrate accumulation upto 100 uM by microplate scintillation counter analysis relative to control; type: cell-based
T1 sequence (Q9NPD5 whole entry): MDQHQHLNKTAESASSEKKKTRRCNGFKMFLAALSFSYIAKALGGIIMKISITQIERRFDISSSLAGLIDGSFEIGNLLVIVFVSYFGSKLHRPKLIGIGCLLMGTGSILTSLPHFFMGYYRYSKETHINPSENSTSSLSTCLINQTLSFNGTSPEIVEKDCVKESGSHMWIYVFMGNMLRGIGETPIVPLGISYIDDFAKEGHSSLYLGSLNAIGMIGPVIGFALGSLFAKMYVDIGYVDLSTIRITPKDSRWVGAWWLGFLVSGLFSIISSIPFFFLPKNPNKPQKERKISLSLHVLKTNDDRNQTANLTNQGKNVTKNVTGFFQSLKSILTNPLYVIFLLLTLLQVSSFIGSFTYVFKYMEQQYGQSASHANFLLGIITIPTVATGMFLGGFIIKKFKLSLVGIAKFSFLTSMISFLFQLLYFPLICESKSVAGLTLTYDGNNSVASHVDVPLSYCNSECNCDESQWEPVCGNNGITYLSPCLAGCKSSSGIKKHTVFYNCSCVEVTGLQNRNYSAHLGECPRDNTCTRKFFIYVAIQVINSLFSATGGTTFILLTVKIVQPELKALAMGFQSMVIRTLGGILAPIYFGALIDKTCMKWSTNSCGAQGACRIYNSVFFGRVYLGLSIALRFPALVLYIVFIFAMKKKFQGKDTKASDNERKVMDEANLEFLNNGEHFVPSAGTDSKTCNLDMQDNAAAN
Procedure, shortened: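 Cellular uptake-inhibition assays used Chinese hamster ovary, HEK293 or MDCKII cells stably expressing the respective human SLC transporter, run alongside the corresponding control cells. Inhibitor was tested at concentrations up to 100 μM.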

[12] = Cmax in human at 900 mg, po administered as single dose; type: ADME, organism-based; parameters: route oral, dose 900 mg; conditions: in vivo
[13] = Drug distribution in Sprague-Dawley rat brain; type: ADME, tissue-based; conditions: in vivo
[14] = Drug distribution in Sprague-Dawley rat bile; type: ADME, tissue-based; conditions: in vivo
[15] = target: ATP-dependent translocase ABCB1 (Homo sapiens, UniProt P08183); assay: Inhibition of P-gp in human Caco-2 cells assessed as reduction in paclitaxel efflux pre-incubated for 30 mins and measured after 120 mins by LC-MS/MS analysis; type: cell-based
Sequence of ATP-dependent translocase ABCB1 (P08183 whole entry): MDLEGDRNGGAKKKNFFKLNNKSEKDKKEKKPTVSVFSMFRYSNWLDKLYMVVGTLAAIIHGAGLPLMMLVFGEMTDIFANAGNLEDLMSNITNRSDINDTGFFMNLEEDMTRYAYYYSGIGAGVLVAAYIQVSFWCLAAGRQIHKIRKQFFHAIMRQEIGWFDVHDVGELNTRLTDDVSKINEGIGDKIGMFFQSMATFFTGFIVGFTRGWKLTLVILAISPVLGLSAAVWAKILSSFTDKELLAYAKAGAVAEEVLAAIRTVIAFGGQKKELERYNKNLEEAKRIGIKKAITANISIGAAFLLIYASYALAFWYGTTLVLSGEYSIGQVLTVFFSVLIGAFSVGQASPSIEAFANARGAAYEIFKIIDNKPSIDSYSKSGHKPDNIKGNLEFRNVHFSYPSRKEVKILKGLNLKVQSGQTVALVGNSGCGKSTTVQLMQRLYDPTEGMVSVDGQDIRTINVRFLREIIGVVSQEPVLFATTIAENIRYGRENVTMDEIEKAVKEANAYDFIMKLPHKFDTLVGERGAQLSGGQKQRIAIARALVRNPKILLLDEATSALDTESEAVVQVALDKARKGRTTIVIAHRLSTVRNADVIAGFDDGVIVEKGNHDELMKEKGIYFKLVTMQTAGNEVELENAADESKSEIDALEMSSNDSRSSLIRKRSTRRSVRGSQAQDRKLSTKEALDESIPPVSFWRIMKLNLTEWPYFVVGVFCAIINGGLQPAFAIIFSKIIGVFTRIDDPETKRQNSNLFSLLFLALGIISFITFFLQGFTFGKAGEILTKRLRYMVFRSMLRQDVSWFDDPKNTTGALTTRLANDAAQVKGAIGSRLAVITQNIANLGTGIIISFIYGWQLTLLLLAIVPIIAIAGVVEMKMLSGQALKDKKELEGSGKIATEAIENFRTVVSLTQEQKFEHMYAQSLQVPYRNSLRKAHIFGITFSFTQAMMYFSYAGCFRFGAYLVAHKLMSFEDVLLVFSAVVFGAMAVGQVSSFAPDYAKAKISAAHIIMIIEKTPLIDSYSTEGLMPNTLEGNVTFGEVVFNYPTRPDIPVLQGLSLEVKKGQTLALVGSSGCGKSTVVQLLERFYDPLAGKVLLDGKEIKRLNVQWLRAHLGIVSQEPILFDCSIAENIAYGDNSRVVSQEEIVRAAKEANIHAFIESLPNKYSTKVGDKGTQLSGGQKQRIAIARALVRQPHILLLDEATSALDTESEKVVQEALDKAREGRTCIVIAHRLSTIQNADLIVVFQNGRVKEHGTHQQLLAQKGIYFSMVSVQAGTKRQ
Procedure, shortened: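 Bidirectional paclitaxel transport across Caco-2 monolayers with coadministered inhibitor. Apparent permeability was measured apical-to-basal (absorption) and basal-to-apical (efflux). IC50 was derived from these permeability data.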

[16] = Inhibition of P-gp in MDCK-MDR1 cells assessed as reduction in basal to apical transport of paclitaxel measured after 120 mins by LC-MS/MS analysis; type: cell-based; conditions: Canis lupus familiaris, MDCK-MDR1, 2 h
[17] = Toxicity in Beagle dog assessed as increase in total leukocyte and eosinophil counts at >= 100 mg/kg, po and measured after 13 weeks; type: organism-based, Canis lupus familiaris; conditions: in vivo, 2184 h
[18] = Drug distribution in Beagle dog spinal cord; type: ADME, tissue-based, Canis lupus familiaris; conditions: in vivo
[19] = AUClast in Beagle dog at 10 mg/kg, po measured upto 48 hrs by LC-MS/MS analysis; type: ADME, organism-based, Canis lupus familiaris; parameters: route oral, dose 10 mg/kg, time <=48; conditions: in vivo
Procedure, shortened: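 Single dose in male Sprague-Dawley rats and male Beagle dogs (n = 3 per species), given 3 mg/kg IV or 10 mg/kg PO. Plasma was sampled to derive Cmax, Tmax, T1/2 and AUClast by each route. Oral bioavailability (F) was calculated from the PO and IV AUClast.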

For `CC(=O)O[C@H]1C(=O)[C@@]2(C)[C@H]([C@H](OC(=O)c3ccccc3)[C@]3(O)C[C@H](OC(=O)[C@H](O)[C@@H](NC(=O)c4ccccc4)c4ccccc4)C(C)=C1C3(C)C)[C@]1(OC(C)=O)CO[C@@H]1C[C@@H]2O` [PACLITAXEL], the Drug uptake [1] was “Not Active”, the Cmax [2] was 1250 ng/mL and the Time (NCI-H460) was 16.3 days. For the same molecule, the Cmax [3] was 127 ng/mL, the Activity [4] was 5% and the Time (MDA-MB-231 [5]) was >69 days. For the same molecule, the Kp at 24 h [6] was > 1, the Drug excretion [7] was “Metabolite_Detected” and the Activity [8] was “Non-Toxic”. The Time (MDA-MB-231 [9]) was >69 days, the Activity (SK-OV-3) was “Active” and the Kp at 24 h [10] was > 1.

With `COc1cc2c(cc1OC)CN(CCc1ccc(-n3nnc(-c4cc(OC)c(OC)cc4NC(=O)c4cc(=O)c5ccccc5o4)n3)cc1)CC2` the “inhibition (INH)” value [11] was < 50%, the Cmax [12] was 6.6 ng/mL and the Drug uptake [13] was “Not Active”. For the same molecule, the Drug uptake [14] was “Active”, the IC50 [15] was 53 nM and the IC50 [16] was 35 nM. For the same molecule, the Activity [17] was “Toxic”, the Drug uptake [18] was “Not Active” and the AUC(0-t) at 48 h [19] was 724 ng·h/mL.
